Data on 14 molecules can be found in ChEMBL document CHEMBL4673290, “Diazaspirononane Nonsaccharide Inhibitors of O-GlcNAcase (OGA) for the Treatment of Neurodegenerative Disorders” (J Med Chem, 2020).

SMILES strings stand for the structures. Values after ≈ are worked out from the molar mass of the structure shown.

A word on the IC50: it is the concentration needed to halve the response being measured. What is called microsomal CLint is the capacity of the preparation to metabolise the compound, expressed as a volume cleared per time. Low values mean greater metabolic stability, high ones faster metabolism. A word on the pKa: it is the pH at which an ionisable group is half protonated. Lower therefore signals a stronger acid or weaker base. The efflux ratio is a quotient of directional permeabilities that is used to spot active efflux.

Protein O-GlcNAcase, sequence (O60502 whole entry, looked up, change not shown): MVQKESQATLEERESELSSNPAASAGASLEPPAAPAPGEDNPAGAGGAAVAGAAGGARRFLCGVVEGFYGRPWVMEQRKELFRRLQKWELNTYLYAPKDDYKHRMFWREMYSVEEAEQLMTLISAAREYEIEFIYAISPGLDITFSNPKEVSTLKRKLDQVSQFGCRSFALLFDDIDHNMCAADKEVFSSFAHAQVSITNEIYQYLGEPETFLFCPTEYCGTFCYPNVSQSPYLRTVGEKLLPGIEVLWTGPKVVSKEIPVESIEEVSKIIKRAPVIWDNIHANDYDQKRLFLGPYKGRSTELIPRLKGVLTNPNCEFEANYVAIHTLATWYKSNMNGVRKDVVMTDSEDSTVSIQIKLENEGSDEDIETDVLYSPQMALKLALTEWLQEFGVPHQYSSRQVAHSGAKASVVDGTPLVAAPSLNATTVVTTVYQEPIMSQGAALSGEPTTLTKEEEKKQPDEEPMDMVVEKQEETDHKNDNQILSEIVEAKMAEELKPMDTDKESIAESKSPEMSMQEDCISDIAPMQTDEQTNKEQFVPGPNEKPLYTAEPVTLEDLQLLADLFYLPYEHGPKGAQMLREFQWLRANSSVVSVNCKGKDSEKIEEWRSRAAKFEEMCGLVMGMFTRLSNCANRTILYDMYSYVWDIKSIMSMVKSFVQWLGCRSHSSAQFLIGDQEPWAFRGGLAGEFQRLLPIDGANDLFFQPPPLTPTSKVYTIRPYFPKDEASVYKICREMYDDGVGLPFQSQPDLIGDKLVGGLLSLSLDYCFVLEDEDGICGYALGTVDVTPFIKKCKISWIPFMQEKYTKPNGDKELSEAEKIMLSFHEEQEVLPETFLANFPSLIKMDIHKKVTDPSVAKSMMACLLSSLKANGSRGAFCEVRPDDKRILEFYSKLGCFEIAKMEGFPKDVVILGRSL

Test system in one series: not listed separately
Put plainly: Kinetic solubility of compound at pH 7.4. The series is classed as physicochemical. The following applies: buffer, read-out: Kinetic_solubility.
Take `CC(=O)Nc1ncc(CN2CCC3(CCN(c4cc(C)nc5ccccc45)C3)C2)s1` (racemic): the solubility kinetic was determined as 71 µM (≈ 29.9 µg/mL).

A further series addresses Protein O-GlcNAcase (Homo sapiens, UniProt O60502). Kind of series: Inhibition of OGA in HEK293 cells induced with human Tau […] mutant assessed as increase in O-GlcNAcylated protein levels measured after 6 hrs by Hoechst 33342 dye based fluorescence analysis. The series is classed as cell-based.
Conditions: not given
In a few lines:
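Janssen HEK293 line inducible for P301L human Tau 2N4R, seeded two days before at 4000 cells/well in low-glucose assay medium. Compound exposure 6 h with 0.2% DMSO. Cells fixed with 4% PFA, permeabilized, then stained with CTD110.6 anti-O-GlcNAc (1/1000, 4 °C overnight) and a fluorescent secondary. Readout was 488 nm intensity over nine fields; Hoechst nuclei counted. Thiamet-G 200 μM defined maximum. IC50 by nonlinear regression.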
Consider `Cc1cc(N2CCC3(CCN(Cc4ccc5c(c4)OCO5)C3)C2)n2ncnc2n1` (centres undefined), for which the IC50 was greater than 1000 nM.

Regarding `CC(=O)Nc1ncc(CN2CCC3(CCC(Cc4cc(C)nc(C)c4)C3)C2)s1` (centres undefined), the IC50 was 537 nM.

For the molecule `CC(=O)Nc1ncc(CN2CC3(CCN(c4cc(C)nc5ncnn45)C3)C2)s1`, the IC50 was 10000 nM.

In the case of `CC(=O)Nc1ncc(CN2CC[C@]3(C2)C[C@@H](Cc2cc(C)nc(C)c2)C3)s1`, the IC50 is 295 nM.

For the molecule `CC(=O)Nc1ncc(CN2CCC3(C2)CN(c2cc(C)nc4ncnn24)C3)s1`, the IC50 was determined as 9330 nM.

Consider `CC(=O)Nc1ncc(CN2CCC3(CCN(c4cc(C)nc5ncnn45)C3)C2)s1` (centres undefined), for which the IC50 worked out at 575 nM.

In the case of `CC(=O)Nc1ncc(CN2CCC3(CCC(COc4cc(C)nc(C)c4)C3)C2)s1` (centres undefined), the IC50 turned out to be 501 nM.

For the molecule `CC(=O)Nc1ncc(CN2CC[C@]3(C2)C[C@H](Cc2cc(C)nc(C)c2)C3)s1`, the IC50 stood at 240 nM.

Regarding `CC(=O)Nc1ncc(CN2CCC3(CCC(c4cc(C)nc(C)c4)C3)C2)s1` (centres undefined), the IC50 stood at 214 nM.

As to `CC(=O)Nc1ncc(CN2CCC3(CC(c4cc(C)nc(C)c4)CO3)C2)s1` (centres undefined), the IC50 was 603 nM.

As to `CC(=O)Nc1ncc(CN2CCC3(CCN(c4cc(C)nc(C)c4)C3)C2)s1` (racemic), the IC50 was found to be 141 nM.

For `CC(=O)Nc1ncc(CN2CCC3(CCN(c4cc(C)nc(C)n4)C3)C2)s1` (racemic), the IC50 came to 170 nM.

`CC(=O)Nc1ncc(CN2CCC3(CCN(c4cc(C)nc5ccccc45)C3)C2)s1` (racemic): the IC50 stood at 39 nM.

With `Cc1cc(N2CCC3(CCN(Cc4ccc5sc(C)nc5c4)C3)C2)n2ncnc2n1` (racemic), the IC50 was greater than 1000 nM.

Test system in another series: not listed separately
Kind of series: in vitro. The following applies: mouse, liver microsomes, CLH. On the technique in general: Microsomes from liver hold many membrane-bound enzymes, among them those of drug oxidation.
Consider `CC(=O)Nc1ncc(CN2CCC3(CCN(c4cc(C)nc5ncnn45)C3)C2)s1` (centres undefined), for which the microsomal CLint at 1 h, 1 µM was less than 13 µL/min/mg.

Molecule `CC(=O)Nc1ncc(CN2CCC3(CCN(c4cc(C)nc(C)c4)C3)C2)s1` (racemic) displayed a microsomal CLint at 1 h, 1 µM of less than 8 µL/min/mg.

Test system in a further series: not listed separately
Put plainly: Inhibition of human recombinant full-length OGA transcript variant 1 expressed in HEK293T cells using FM-GlcNAc as substrate preincubated for 60 mins followed by addition of substrate and measured after 6 hrs by fluorescence assay.
Conditions: not given
In a few lines: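 Full-length human OGA, 2 nM, preincubated with compound for 60 min at room temperature. FM-GlcNAc substrate at 100 μM final, in 200 mM citrate/phosphate pH 7.2 with 0.005% Tween-20 and ≤1% DMSO. Run 6 h at room temperature, stopped with 500 mM carbonate pH 11.0. Fluorescence read at 485/538 nm. IC50 and Hill coefficient from least-squares fit, normalised to no-inhibitor and saturating reference controls.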
Take `Cc1cc(N2CCC3(CCN(Cc4ccc5c(c4)OCO5)C3)C2)n2ncnc2n1` (centres undefined): the IC50 came out at 129 nM.

Take `CC(=O)Nc1ncc(CN2CCC3(CCC(Cc4cc(C)nc(C)c4)C3)C2)s1` (centres undefined): the IC50 worked out at 309 nM.

Regarding `CC(=O)Nc1ncc(CN2CC3(CCN(c4cc(C)nc5ncnn45)C3)C2)s1`, the IC50 amounted to 34 nM.

As for `CC(=O)Nc1ncc(CN2CC[C@]3(C2)C[C@@H](Cc2cc(C)nc(C)c2)C3)s1`, the IC50 stood at 209 nM.

Turning to `CC(=O)Nc1ncc(CN2CCC3(C2)CN(c2cc(C)nc4ncnn24)C3)s1`, the IC50 is 41 nM.

In the case of `CC(=O)Nc1ncc(CN2CCC3(CCN(c4cc(C)nc5ncnn45)C3)C2)s1` (centres undefined), the IC50 was determined as 4 nM.

On to `CC(=O)Nc1ncc(CN2CCC3(CCC(COc4cc(C)nc(C)c4)C3)C2)s1` (centres undefined), for which the IC50 was 135 nM.

On to `CC(=O)Nc1ncc(CN2CC[C@]3(C2)C[C@H](Cc2cc(C)nc(C)c2)C3)s1`, for which the IC50 was 204 nM.

Consider `CC(=O)Nc1ncc(CN2CCC3(CCC(c4cc(C)nc(C)c4)C3)C2)s1` (centres undefined), for which the IC50 came out at 66 nM.

Turning to `CC(=O)Nc1ncc(CN2CCC3(CC(c4cc(C)nc(C)c4)CO3)C2)s1` (centres undefined), the IC50 turned out to be 21 nM.

For `CC(=O)Nc1ncc(CN2CCC3(CCN(c4cc(C)nc(C)c4)C3)C2)s1` (racemic), the IC50 came out at 6 nM.

In the case of `CC(=O)Nc1ncc(CN2CCC3(CCN(c4cc(C)nc(C)n4)C3)C2)s1` (racemic), the IC50 was 13 nM.

On to `CC(=O)Nc1ncc(CN2CCC3(CCN(c4cc(C)nc5ccccc45)C3)C2)s1` (racemic), for which the IC50 came out at 9 nM.

As to `Cc1cc(N2CCC3(CCN(Cc4ccc5sc(C)nc5c4)C3)C2)n2ncnc2n1` (racemic), the IC50 was determined as 22 nM.

Test system in a further series: not listed separately
Put plainly: Kinetic solubility of compound at pH 2. It counts as physicochemical. The settings on record: buffer, read-out: Kinetic_solubility.
Regarding `CC(=O)Nc1ncc(CN2CCC3(CCN(c4cc(C)nc5ccccc45)C3)C2)s1` (racemic), the solubility kinetic came out at 87 µM (≈ 36.7 µg/mL).

Test system in a further series: not listed separately
Kind of series: Dissociation constant, pKa of the compound.
Conditions: not given
The series is classed as physicochemical.
As for `CC(=O)Nc1ncc(CN2CCC3(CCN(c4cc(C)nc(C)c4)C3)C2)s1` (racemic), the pKa turned out to be 10.4.

Test system in the next series: not listed separately
Kind of series: in vitro. The following applies: human, liver microsomes, CLH.
The molecule `CC(=O)Nc1ncc(CN2CCC3(CCN(c4cc(C)nc5ncnn45)C3)C2)s1` (centres undefined) had a microsomal CLint at 1 h, 1 µM of less than 8 µL/min/mg.

Molecule `CC(=O)Nc1ncc(CN2CCC3(CCN(c4cc(C)nc(C)c4)C3)C2)s1` (racemic) showed a microsomal CLint at 1 h, 1 µM of less than 8 µL/min/mg.

The next series deals with P-gp (MDR1). Put plainly: Efflux ratio of apparent permeability across basolateral to apical over apical to basolateral side in MDCK2-MDR1 cells at 5 uM measured after 120 mins in absence of P-gp inhibitor GF120918 by LC-MS/MS analysis. The settings on record: dog, MDCK-MDR1.
On to `CC(=O)Nc1ncc(CN2CCC3(CCN(c4cc(C)nc5ncnn45)C3)C2)s1` (centres undefined), for which the efflux ratio at 2 h, 5 µM worked out at 13.5.

On to `CC(=O)Nc1ncc(CN2CCC3(CCN(c4cc(C)nc(C)c4)C3)C2)s1` (racemic), for which the efflux ratio at 2 h, 5 µM was determined as 1.6.

Test system in a further series: not listed separately
Put plainly: Inhibition of clostridium perfringens OGA using FM-GlcNAc as substrate preincubated for 60 mins followed by addition of substrate and measured after 6 hrs by fluorescence assay.
Conditions: not given
`CC(=O)Nc1ncc(CN2CC3(CCN(c4cc(C)nc5ncnn45)C3)C2)s1`: the IC50 came out at 3300 nM.

As for `CC(=O)Nc1ncc(CN2CCC3(CCN(c4cc(C)nc5ncnn45)C3)C2)s1` (centres undefined), the 50% inhibitory concentration (IC50) came out at 290 nM.
